Compounds with a hit are over-represented: about 6.3% of the library has one in this group of screens.
M1 ag: activates the M1 muscarinic receptor. CHO-M1 cells, Fluo-4 calcium fluorescence, agonist mode; hits give high values. B-score at 10 µM. 64,000 tested, 3% active;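 active = fluorescence rise, raw or as B-score row- and column-corrected plate score, outside the 99.7% band of its plate's samples, either direction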
SF1 activator: activates the human nuclear receptor SF-1; Q13285; CHO-K1 Gal4-SF-1 LBD luciferase reporter; % increase over DMSO SF-1-specific signal; activation, % at 10 µM; 65,000 tested, 1.9% active; AID 522;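 active = activation above the mean activation of all tested compounds plus 3 SD, cut at about 50% in these data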
Target sequence (Q13285 whole entry, looked up, the tested form may be a part): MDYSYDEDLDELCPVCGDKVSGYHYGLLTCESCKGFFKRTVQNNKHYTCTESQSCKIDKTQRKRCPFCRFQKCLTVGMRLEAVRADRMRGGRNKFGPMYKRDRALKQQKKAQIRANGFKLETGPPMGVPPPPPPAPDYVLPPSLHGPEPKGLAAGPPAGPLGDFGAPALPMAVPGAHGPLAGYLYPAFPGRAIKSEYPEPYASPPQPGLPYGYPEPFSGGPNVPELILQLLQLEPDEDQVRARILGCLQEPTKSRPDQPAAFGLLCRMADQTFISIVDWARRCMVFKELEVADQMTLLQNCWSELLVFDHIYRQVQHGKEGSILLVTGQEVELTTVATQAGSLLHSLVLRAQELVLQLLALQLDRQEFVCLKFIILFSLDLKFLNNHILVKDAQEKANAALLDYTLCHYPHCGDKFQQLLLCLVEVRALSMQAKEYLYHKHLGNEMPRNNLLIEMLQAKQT
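Test system: CHO-K1 cells co-transfected with Gal4 DBD–human SF-1 LBD, 5xGal4 luciferase reporter. Quantity: 4,000 cells per well. Compound: 10 µM only. Incubation: compound added 1 h post-seeding, 20 h exposure at 37 °C, 5% CO2. Detection: SteadyLite luciferase luminescence. Replication: one test per compound.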
RORa activator: activates the human nuclear receptor RORA; activation, % at 10 µM; 65,000 tested, 1.5% active; CHO-K1 Gal4-RORA LBD luciferase reporter, luminescence; percent increase over mock-subtracted basal signal; AID 560; P35398;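 active = activation above the mean of all tested compounds plus 3 SD, cut at about 49% in these data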
MT1-MMP txn act: activates MT1-MMP transcription; HT1080 MT1-MMP promoter luciferase reporter, luminescence, overnight; hits give high values; 86,000 tested, 0.16% active; activation factor at 10 µM; AID 750;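 active = activation factor of at least 2 for MT1-MMP transcription at 10 µM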
M1 antag: blocks the rat M1 muscarinic receptor response to acetylcholine; CHO-M1 cells, Fluo-4 calcium, ACh EC80 antagonist mode; hits give low values; B-score at 10 µM; 64,000 tested, 3.4% active; P08482;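 active = calcium fluorescence response, raw or row-and-column corrected B-score, differing from the plate sample mean either way at a set confidence level, mostly lower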
M1 antag conf: M1 muscarinic receptor (rat) antagonism, confirmed | 1,700 tested, 43% active | calcium response (max-min fluorescence) at 10 µM | AID 677 | shares compounds with M1 antag | CHO-M1 cells, Fluo-4 calcium, ACh EC80 antagonism; hits give low values;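 active = calcium response below the same-plate mean of wells given acetylcholine alone at its 80%-effect dose, minus 3 SD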
mGluR4 antag: mGluR4 (human) activity, M1 antagonist secondary assay | AID 678 | 1,700 tested, 0.9% active | CHO-mGluR4 calcium flux, Fluo-4 fluorescence, glutamate EC80; hits give low values | shares compounds with M1 antag | fluorescence response (max-min) at 10 µM;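 active = fluorescence response below the plate's average for near-maximal glutamate wells, less 3 SD of those wells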;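 note: raw unnormalized fluorescence span taken in the window right after glutamate addition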
A number is an active result; – = inactive; · = no result given.

SMILES | M1 ag | SF1 activator | RORa activator | MT1-MMP txn act | M1 antag | M1 antag conf | mGluR4 antag
O=C(c1ccc2c(c1)OCO2)N1CCN(c2ccc(Cl)cc2)CC1 | – | – | – | – | – | · | ·
C=C(C)Cn1c(SCC)nc2ccccc2c1=O | – | – | – | – | -4.1 | – | –
CCn1c(SCC(N)=O)nnc1-c1cc2c(C)nn(-c3ccccc3)c2s1 | – | – | – | – | -2.7 | – | 160
COc1cc2[nH]c(=O)n(CCCC(=O)N3CC=C(c4ccccc4)CC3)c(=O)c2cc1OC | – | – | – | – | – | · | ·
CCCCN1C(=O)NC(c2ccc(OC)cc2)C(C(=O)OCc2ccccc2)=C1C (configuration not stated) | · | · | · | – | · | · | ·
CN(C)c1ccc(C2C3C(=O)N(c4ccc(C(=O)O)cc4)C(=O)C3ON2c2ccccc2)cc1 (configuration not stated) | – | – | – | – | -2.5 | 15 | –
COc1ccc(-c2[nH]ncc2-c2cnn(-c3ccccc3)c2)c(O)c1 | – | · | · | · | -3.3 | – | –
OC(COc1ccc(C2C=CCC2)cc1)CN1CCCCC1 (configuration not stated) | – | – | – | – | -4.1 | 422 | –
CCOC(=O)C1CCN(CC(O)COc2ccc(C(=O)CC)cc2)CC1 (configuration not stated) | – | – | – | – | -3.3 | – | –
COC(=O)c1ccc(NC(=O)CSc2nnc(COc3ccccc3)n2C)cc1 | – | – | – | – | – | · | ·
O=S(=O)(Nc1ccc(-c2nc3cccnc3s2)cc1)c1cccs1 | – | – | – | – | – | · | ·
O=C(c1ccccc1)c1ccc(OCC(O)CN2CCCCC2)cc1 (configuration not stated) | – | – | – | – | -2.2 | 381 | –
CC(C)COc1ccc(C(=O)CCN2CCCCC2)cc1 | – | – | – | – | -7 | 278 | –
COc1ccc(OCCc2nnc(N)s2)cc1 | · | · | · | – | · | · | ·
COc1ccc(C2CC(C(F)(F)F)n3ncc(C(=O)O)c3N2)cc1OC (configuration not stated) | – | – | – | – | -3.1 | – | –
O=C(O)C1CC(=O)N(c2ccc(OCc3c(F)cccc3Cl)cc2)C1 (configuration not stated) | – | – | – | – | – | · | ·
CN1/C(=C\C(=O)c2ccco2)c2ccccc2CC1(C)C | – | – | – | – | -2.9 | – | –
CCOC(=O)c1cc2c(=O)n3ccccc3nc2n(CCCOC)c1=NC(=O)c1cccnc1 | – | – | – | – | – | · | ·
COc1ccc(OC)c(S(=O)(=O)N2CCC(C(=O)N3CCc4ccccc4C3)CC2)c1 | – | – | – | – | – | · | ·
N#C/C(C(=O)c1ccccc1)=C1/CCCCCN1 | – | 61 | – | – | -2.4 | – | –
Cc1cc(C(=O)CSc2nnnn2C)c(C)n1CCc1ccc(F)cc1 | – | – | – | – | -2.1 | – | –
Clc1ccccc1CSc1ncccn1 | – | – | – | – | – | · | ·
COC(=O)[C@H](Cc1ccccc1)NC(=O)[C@]1(C)C[C@H]1[C@H](NC(=O)OCc1ccccc1)c1ccccc1 | · | · | · | – | · | · | ·
Cc1csc2ncc(C(=O)Nc3ccccc3Cl)c(=O)n12 | – | – | – | – | – | · | ·
CCCCP(=O)(CCCC)c1ccccc1C(=O)O | – | – | – | – | -3.7 | – | –
SMILES | M1 ag | SF1 activator | RORa activator | MT1-MMP txn act | M1 antag | M1 antag conf | mGluR4 antag
O=C(CCn1nc(-c2ccc(Cl)cc2)ccc1=O)N1CCN(c2ccccn2)CC1 | – | – | – | – | -3 | – | –
CCOC(=O)C1CCCN(c2c(NCCCN(CC)c3cccc(C)c3)c(=O)c2=O)C1 (configuration not stated) | – | – | – | – | -5.2 | – | –
CCSc1nc2c(c(=O)n1Cc1ccccc1)SC(C)C2 (configuration not stated) | – | – | – | – | -3.7 | 373 | –
CCOc1ccc(N(Cc2cc3ccc(C)cc3[nH]c2=O)S(C)(=O)=O)cc1 | · | · | · | – | · | · | ·
O=C1CC(c2ccco2)Cc2nc(N3CCN(Cc4ccc5c(c4)OCO5)CC3)ncc21 (configuration not stated) | – | – | – | – | -1.9 | 509 | –
N=c1sccn1CC(=O)NCCc1ccc(Cl)cc1 | – | – | – | – | -4.7 | 408 | –
